Results as given in publication PMC10585311 (Saudi Pharmaceutical Journal : SPJ, 2023).

Legend:
S. typhi = assay: Disc diffusion antibacterial screening; type: cell-based, Salmonella typhi; conditions: S. typhi (G–ve)
Method in brief: (§1)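 Disc diffusion on standard nutrient agar as the basal medium. Values are from triplicate experiments. Significance was set at p < 0.05.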

P. aeruginosa = assay: Disc diffusion antibacterial screening; type: cell-based, Pseudomonas aeruginosa; conditions: P. aeruginosa (G–ve)
Method in brief: as §1

E. coli = assay: Disc diffusion antibacterial screening; type: cell-based, Escherichia coli; conditions: E. coli (G–ve)
Method in brief: as §1

S. aureus = assay: Disc diffusion antibacterial screening; type: cell-based; conditions: S. aureus (G + ve)
Method in brief: as §1

B. subtilis = assay: Disc diffusion antibacterial screening; type: cell-based, Bacillus subtilis; conditions: B. subtilis (G + ve)
Method in brief: as §1

tested bacteria = assay: Disc diffusion antibacterial screening, overall statements; type: cell-based
Method in brief: as §1

brine shrimp nauplii = assay: Brine shrimp lethality assay; type: in vivo; conditions: for percentage of dead shrimp (deaths): after 24 and 48 h
Method in brief: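 Brine shrimp lethality assay. Test compounds were dissolved in DMSO and made up at four levels. Each vial held 5 mL NaCl solution and one of four sample levels (A–D: 4, 8, 16, 32). Each vial received 10 nauplii, with triplicate vials per level. Mortality was scored at each level and averaged as percent.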

Aspergillus niger = assay: Mycelial growth inhibition, poisoned food technique; type: cell-based; conditions: in DMSO (20 μg/μL)
Aspergillus flavus = assay: as above; type: cell-based; conditions: in DMSO (20 μg/μL)
B. cereus = assay: Disc diffusion antibacterial screening; type: cell-based, Bacillus cereus
Method in brief: as §1

| Molecule | Diameter of Inhibition Zones (S. typhi) | Diameter of Inhibition Zones (P. aeruginosa) | Diameter of Inhibition Zones (E. coli) | Diameter of Inhibition Zones (S. aureus) | Diameter of Inhibition Zones (B. subtilis) | antibacterial activity (tested bacteria; all tested bacteria) | percentage of dead shrimp (deaths) (brine shrimp nauplii) | Percent inhibition of fungal mycelial growth (Aspergillus niger) | Percent inhibition of fungal mycelial growth (Aspergillus flavus) | zone of inhibition (B. cereus) | toxicity to brine shrimp (brine shrimp nauplii) | inhibitory activity (tested bacteria; tested gram-positive bacteria) |
| --- | --- | --- | --- | --- | --- | --- | --- | --- | --- | --- | --- | --- |
| CC[C@H]1OC(=O)[C@H](C)[C@@H](O[C@H]2C[C@@](C)(OC)[C@@H](O)[C@H](C)O2)[C@H](C)[C@@H](O[C@@H]2O[C@H](C)C[C@H](N(C)C)[C@H]2O)[C@](C)(O)C[C@@H](C)CN(C)[C@H](C)[C@@H](O)[C@]1(C)O [Azithromycin, reference compound] | **19 ± 0.5 mm | **17 ± 0.5 mm | **17 ± 0.4 mm | **18 ± 0.5 mm | **19 ± 0.6 mm | – | – | – | – | – | – | – |
| CO[C@H]1O[C@H](CO)[C@@H](O)[C@H](O)[C@H]1O [Compound 1, methyl α-D-glucopyranoside, reference compound] | – | – | – | – | – | did not show any antibacterial activity | – | – | – | – | – | – |
| CO[C@H]1O[C@H](COC(c2ccccc2)(c2ccccc2)c2ccccc2)[C@@H](O)[C@H](O)[C@H]1O [Compound 2, Methyl 6-O-(triphenylmethyl)-α-D-glucopyranoside] | – | 9 ± 0.1 mm | 9 ± 0.2 mm | – | 8 ± 0.5 mm | – | 32.11% | 36.43% | 33.33% | – | – | – |
| CCCCCCCCCCCCCC(=O)O[C@@H]1[C@@H](OC(=O)CCCCCCCCCCCCC)[C@@H](OC)O[C@H](COC(c2ccccc2)(c2ccccc2)c2ccccc2)[C@H]1OC(=O)CCCCCCCCCCCCC [Compound 4, Methyl 2,3,4-tri-O-myristoyl-6-O-(triphenylmethyl)-α-D-glucopyranoside] | 9 ± 0.5 mm | 8 ± 0.2 mm | – | – | 10 ± 0.3 mm | – | 47.64% | 31.92% | – | – | – | – |
| CO[C@H]1O[C@H](COC(c2ccccc2)(c2ccccc2)c2ccccc2)[C@@H](OC(=O)c2ccc(C(C)(C)C)cc2)[C@H](OC(=O)c2ccc(C(C)(C)C)cc2)[C@H]1OC(=O)c1ccc(C(C)(C)C)cc1 [Compound 5, Methyl 2,3,4-tri-O-(4-t-butylbenzoyl)-6-O-(triphenylmethyl)-α-D-glucopyranoside] | 10 ± 0.4 mm | – | *15 ± 0.2 mm | *17 ± 0.1 mm | – | – | 48.21% | – | *59.54 ± 0.14% | 17 ± 0.1 mm | – | – |
| COc1ccc(C(=O)OC[C@H]2O[C@H](OC)[C@H](O)[C@@H](O)[C@@H]2O)cc1 [Compound 7, Methyl 6-O-(4-methoxybenzoyl)-α-D-glucopyranoside] | – | – | 9 ± 0.4 mm | 10 ± 0.1 mm | *12 ± 0.2 mm | – | – | 48.40 ± 0.22% | 35.38 ± 0.32% | – | – | – |
| CCCCCCCCCCCC(=O)O[C@@H]1[C@@H](OC(=O)CCCCCCCCCCC)[C@@H](OC)O[C@H](COC(=O)c2ccc(OC)cc2)[C@H]1OC(=O)CCCCCCCCCCC [Compound 8, Methyl 2,3,4-tri-O-lauroyl-6-O-(4-methoxybenzoyl)-α-D-glucopyranoside] | – | – | 10 ± 0.1 mm | 11 ± 0.2 mm | 9 ± 0.3 mm | – | – | *66.41 ± 0.37% | *63.31 ± 0.51% | – | less toxic | – |
| C[C@@H]1[C@H](O)[C@@H](C)/C=C/C=C/CC/C=C/C=C/C=C/C=C/C(O[C@H]2O[C@H](C)[C@@H](O)[C@H](N)[C@@H]2O)CC2O[C@](O)(CC(O)C(O)CCC(O)CC(O)CC(O)CC(=O)O[C@H]1C)CC(O)C2C(=O)O (stereo partly drawn) [Nystatin, reference compound] | – | – | – | – | – | – | – | **66.40 ± 0.05% | **63.10 ± 0.09% | – | – | – |
| Methyl 2,3,4-tri-O-lauryl-6-O-(triphenylmethyl)-α-D-glucopyranoside [Compound 3] | 10 ± 0.1 mm | *12 ± 0.3 mm | – | – | – | – | – | 46.62% | 41.30% | – | less toxic | did not show any inhibitory activity |
